Screening results: PubChem BioAssay, several laboratories
M1 antagonist = M1 muscarinic receptor (rat) antagonism; AID 628; B-score at 10 µM; P08482; CHO-M1 cells, Fluo-4 calcium, ACh EC80 antagonist mode; hits give low values; 64,000 compounds, 3.4% hits;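 active = calcium fluorescence response, raw or row-and-column corrected B-score, differing from the plate sample mean either way at a set confidence level, mostly lower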
D1 mod = allosteric modulators of human D1 dopamine receptor. P21728. HEK293 D1, CRE-luciferase, dopamine EC30 potentiation; actives deviate in either direction. B-score at 10 µM. 58,000 compounds, 5.9% hits. AID 641;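 active = luminescence count or its row- and column-corrected plate score outside the 99.7% band of the plate's sample wells, on either side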
Target sequence (P21728 whole entry, looked up): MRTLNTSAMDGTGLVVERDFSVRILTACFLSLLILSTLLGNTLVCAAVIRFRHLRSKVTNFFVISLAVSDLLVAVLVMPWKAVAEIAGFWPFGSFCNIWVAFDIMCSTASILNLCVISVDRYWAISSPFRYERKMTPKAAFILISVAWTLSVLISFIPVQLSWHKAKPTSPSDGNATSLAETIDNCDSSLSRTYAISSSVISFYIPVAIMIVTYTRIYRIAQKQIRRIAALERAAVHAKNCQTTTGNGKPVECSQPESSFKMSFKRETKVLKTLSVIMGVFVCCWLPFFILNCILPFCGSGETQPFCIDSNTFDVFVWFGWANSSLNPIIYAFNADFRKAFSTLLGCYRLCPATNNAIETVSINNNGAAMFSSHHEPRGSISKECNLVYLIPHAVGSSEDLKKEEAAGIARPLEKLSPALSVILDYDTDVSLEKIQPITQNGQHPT
M1 agonist = activates the M1 muscarinic receptor. CHO-M1 cells, Fluo-4 calcium fluorescence, agonist mode; hits give high values. B-score at 10 µM. 64,000 compounds, 3% hits. AID 626;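 active = fluorescence rise, raw or as B-score row- and column-corrected plate score, outside the 99.7% band of its plate's samples, either direction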
S1P1 ag-PAM = S1P1 (human) agonism or agonism potentiation; P21453; S1P1 CRE-bla cells, forskolin, beta-lactamase FRET, potentiator mode; S1P1 agonist co-added at EC20, 2 nM; 100% = saturating reference agonist, 0% = basal; activation, % at 9.5 µM; 56,000 compounds, 0.57% hits; AID 449;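 active = activation above a cutoff set at the mean activation of all tested compounds plus 3 SD, cut at about 54% in these data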;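 note: forskolin at 4 µM as EC80 and the EC20 agonist is SEW2871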
S1P3 agonist = activates the human S1P3 receptor; Q99500; S1P3 NFAT-BLA reporter cells, agonism, FRET ratio; relative to 1 µM S1P, basal subtracted; activation, % at 4.5 µM; 60,000 compounds, 0.1% hits; AID 373;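 active = activation above the screen-wide mean plus 3 SD, cut at about 4.5% in these data, passing the limit was not always enough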
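Measure – % activation relative to 1 µM S1P (100%), per plate · System – stable CHO line with human S1P3, Gα16, NFAT-BLA reporter · Timing – cells plated overnight, compound 4 h 37 °C, substrate 2 h RT · Technique – fluorescent BLA substrate, ex 405 nm, em 460/535 nm ratio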
M1 antag conf = M1 muscarinic receptor (rat) antagonism, confirmed | 1,700 compounds, 43% hits | AID 677 | shares compounds with M1 antagonist | CHO-M1 cells, Fluo-4 calcium, ACh EC80 antagonism; hits give low values | calcium response (max-min fluorescence) at 10 µM;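 active = calcium response below the same-plate mean of wells given acetylcholine alone at its 80%-effect dose, minus 3 SD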
mGluR4 antag = mGluR4 (human) activity, M1 antagonist secondary assay; shares compounds with M1 antagonist; CHO-mGluR4 calcium flux, Fluo-4 fluorescence, glutamate EC80; hits give low values; fluorescence response (max-min) at 10 µM; 1,700 compounds, 0.9% hits; AID 678;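 active = fluorescence response below the plate's average for near-maximal glutamate wells, less 3 SD of those wells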;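 note: raw unnormalized fluorescence span taken in the window right after glutamate addition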
Numbers stand for hits; i = inactive; nt = no result given. Rows were chosen to be rich in hits. Some 11% of all compounds tested hit in one or more screens of this group.

SMILES | M1 antagonist | D1 mod | M1 agonist | S1P1 ag-PAM | S1P3 agonist | M1 antag conf | mGluR4 antag
CCCSc1nc(N)c2c3c(sc2n1)CN(C)CC3 | -3.85 | i | i | nt | nt | 485 | i
O=C(OCc1nnc(-c2ccccc2)o1)c1ccc(S(=O)(=O)NCc2ccco2)cc1 | i | i | i | i | i | nt | nt
Cc1cccc(OCCc2nnc(N)s2)c1C | i | i | i | i | i | nt | nt
COc1ccc(CN(C(=O)CSc2nnc(-c3ccccc3F)o2)c2ccc(F)cc2)cc1 | i | i | i | i | i | nt | nt
CCN1CCN(Cc2cc(=O)oc3cc(C)cc(C)c23)CC1 | -1.17 | i | i | i | i | 461 | i
CCC1=NC(c2ccccc2OC)N(O)C1(C)C (stereo not given) | -15.3 | i | i | i | i | 257 | i
CCOC(=O)N1CCN(C(=O)C(NC(=O)c2ccc(CC)cc2)C(C)C)CC1 (stereo not given) | i | i | i | i | i | nt | nt
Nn1c(-c2ccccn2)nnc1-c1ccccn1 | -3.09 | i | i | i | i | i | i
CCC(Sc1nc2c(cnn2-c2ccccc2)c(=O)[nH]1)C(=O)OC (stereo not given) | -2.38 | i | i | i | i | i | i
CCCCCNC(=O)C(C#N)c1nc2ccccc2nc1N1CC(C)OC(C)C1 (stereo not given) | i | nt | i | i | i | nt | nt
Cc1ccccc1N1CCN(c2ncnc3c2cnn3Cc2ccc(Cl)cc2)CC1 | i | i | i | i | i | nt | nt
Cc1c(N(C(=O)Nc2ccccc2)C2=NCC(C)S2)c(=O)n(-c2ccccc2)n1C (stereo not given) | -4.4 | i | i | i | i | i | i
Cc1ccc2c(CN3CCN(Cc4ccc5c(c4)OCO5)CC3)cc(=O)oc2c1C | -2.28 | i | i | i | i | 475 | i
COc1ccc(C(C)=O)c2c1OCCO2 | -2.23 | i | i | i | i | i | i
Cn1c(C(=O)NCCN2CCN(Cc3ccccc3)CC2)cc2c(=O)n(C)c3ccccc3c21 | -6.9 | i | i | i | i | 288 | i
COc1ccc(-c2nc(CSCC(=O)NCC3CCCO3)c(C)o2)cc1OC (stereo not given) | i | i | i | i | i | nt | nt
Cc1sc2ncnc(OCC(=O)c3ccc(S(=O)(=O)N4CCCC4)cc3)c2c1C | -3.11 | i | i | i | i | i | i
Cc1nnc(SCC(=O)Nc2nccs2)[nH]c1=O | -14.4 | i | i | i | i | i | i
CS(=O)(=O)c1ccc2nc(NC(=O)CN3CCN(Cc4ccccc4)CC3)sc2c1 | -2.52 | i | i | i | i | i | i
O=C(O)CCc1nnc2n(Cc3ccc(F)cc3)c(=O)c3ccccc3n12 | i | nt | i | i | i | nt | nt
Cc1cc(C)n(-c2nc3ccccc3nc2N2CCN(C(=O)c3ccc(Cl)cc3)CC2)n1 | i | i | i | nt | i | nt | nt
Cc1cc2c(c(=O)n1C)C(Cc1ccccc1)C(C#N)=C(N)O2 (stereo not given) | i | i | i | i | i | nt | nt
Cc1cc(NC(=O)CSc2nnc(C)c(=O)[nH]2)no1 | -2.27 | i | i | i | i | i | i
Cc1nnc2c(-c3ccccc3)nc3ccccc3n12 | i | i | i | i | i | nt | nt
N=c1c2c3c(sc2nc2n1CCC2)CCCC3 | -1.93 | i | i | i | i | i | i
SMILES | M1 antagonist | D1 mod | M1 agonist | S1P1 ag-PAM | S1P3 agonist | M1 antag conf | mGluR4 antag
O=C(NCCN1CCCCCC1)C1CCN(S(=O)(=O)N2CCOCC2)CC1 | -5.21 | i | i | i | i | i | i
O=C(O)C(Cc1c[nH]c2ccccc12)NS(=O)(=O)c1cccc2nsnc12 (stereo not given) | i | i | i | i | i | nt | nt
O=C(c1ccccc1)N1CC(COc2ccccc2)OC(c2cccnc2)O1 (stereo not given) | -4.3 | i | i | i | i | i | i
C[N+]12CCC(CC1)C(OC(=O)C(O)(c1ccccc1)c1ccccc1)C2 (stereo not given) | -16.3 | i | i | i | i | 15.8 | i
CSc1ccc(N2C(=O)NC3(CCCCC3)C2=O)cc1 | i | i | i | i | i | nt | nt
CCOc1ccc(-c2nnn(CC(=O)Nc3cc(OC)ccc3OC)n2)cc1OCC | i | i | i | i | i | nt | nt
CCCCOC(=O)c1ccc(OC(=O)c2cccnc2)cc1 | -5.1 | i | i | i | i | i | i
CCOc1ccc(Cn2nnc(C(=O)NCc3ccc(OC)cc3)c2N)cc1 | -1.55 | i | i | i | i | i | i
Cc1cc2ncn(C(=O)c3c(-c4ccccc4Cl)noc3C)c2cc1C | -5.53 | i | i | i | i | 264 | i
COc1ccc(C2C3=C(CCCC3=O)Nc3nc(C(F)(F)F)nn32)c(OC)c1OC (stereo not given) | i | i | i | i | i | nt | nt
Brc1cccc(-c2nnc3n2CCCCC3)c1 | i | i | i | i | i | nt | nt
COc1ccc(NC(=O)CSc2nc3c(c(=O)[nH]2)CCC3)cc1OC | i | i | i | i | i | nt | nt
COc1ccc(C(=O)n2ccc(C)n2)cc1Br | i | i | i | i | i | nt | nt
O=C(NCC1CCS(=O)(=O)C1)Oc1ccccc1 (stereo not given) | i | i | i | i | i | nt | nt
Cn1cc(C(=O)NCCN2CCN(c3ccccc3F)CC2)c2c3ccccc3n(C)c2c1=O | -4.3 | i | i | i | i | i | i
CCN(C(=O)c1coc(=O)c2ccccc12)c1cc(OC)ccc1OC | nt | i | nt | i | i | nt | nt
CCOC(=O)C1CCCN(Cc2cc(Br)ccc2OC)C1 (stereo not given) | nt | i | nt | i | i | nt | nt
Cc1ccccc1OCc1nc(-c2ccc(NC(=O)c3ccco3)cc2)no1 | i | i | i | nt | nt | nt | nt
CC(C)c1nnc(NC(=O)Cc2cccs2)s1 | i | i | i | i | i | nt | nt
CC(C)(C)n1nnnc1C(c1ccccc1)N1CCc2ccccc2C1 (stereo not given) | -12.1 | i | i | i | i | 368 | i
CCN1CCN(CCCOc2ccc(-c3ccccc3)cc2)CC1 | -3.5 | i | i | i | i | 197 | i
O=C1c2ccccc2C(=O)N1CCOCCN1C(=O)c2ccccc2C1=O | -3.3 | i | i | i | i | i | i
Cc1ccc(-c2nc(CSCC(=O)NCCN3CCN(Cc4ccccc4)CC3)c(C)o2)cc1 | -5.35 | i | i | i | i | 423 | i
COCCCn1c(=S)[nH]c2ccc(N3CCOCC3)cc2c1=O | -10.6 | i | i | nt | nt | i | i
COc1ccc(-c2[nH]c(-c3ccc(F)cc3)nc2SCC(=O)NCc2ccco2)cc1OC | i | i | i | i | i | nt | nt
CCOC(=O)C1=C(c2ccccc2)N=C2SCC(=O)N2C1c1ccc2c(c1)OCO2 (stereo not given) | i | i | i | i | i | nt | nt
